How the values were obtained:
[1] = biological target: T1, Beta-3 adrenergic receptor (Homo sapiens, UniProt P13945); assay: Displacement of [125I]iodocyanopindolol from cloned human adrenergic beta-3 receptor expressed in CHO cells; assay type: cell-based
Target sequence in this assay (P13945 whole entry): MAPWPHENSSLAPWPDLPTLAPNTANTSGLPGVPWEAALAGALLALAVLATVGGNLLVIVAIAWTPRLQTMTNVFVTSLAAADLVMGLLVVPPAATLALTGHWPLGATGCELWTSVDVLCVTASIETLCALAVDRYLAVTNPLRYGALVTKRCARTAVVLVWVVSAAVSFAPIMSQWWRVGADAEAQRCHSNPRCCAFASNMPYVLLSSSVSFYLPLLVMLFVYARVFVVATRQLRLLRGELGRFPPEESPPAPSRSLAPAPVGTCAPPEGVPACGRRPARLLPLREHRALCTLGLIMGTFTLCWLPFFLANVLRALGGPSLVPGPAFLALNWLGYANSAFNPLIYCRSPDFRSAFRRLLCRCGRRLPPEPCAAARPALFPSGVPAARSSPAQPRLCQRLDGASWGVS

[2] = system: African green monkey; assay: Effect on African green monkey serum assessed as potassium concentration at 0.5 mg/kg, iv; assay type: functional, Chlorocebus sabaeus
Summary of the method: (§1)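 Single iv dose given to ketamine-sedated African green monkeys, either 0.1 or 0.5 mg/kg as the line states. Three read-outs were recorded after dosing: change in serum free fatty acids (β3 lipolysis), change in serum K+ (a decrease is β2-mediated) and change in heart rate (β1/β2 tachycardia). Changes were tested for significance at P < 0.05.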

[3] = biological target: T1, Beta-3 adrenergic receptor; assay: Intrinsic activity at human cloned adrenergic beta3 receptor expressed in CHO cells assessed as cAMP accumulation relative to isoproterenol; assay type: functional, cell-based
Target sequence in this assay (P13945 whole entry, looked up): as the sequence (P13945 whole entry) above

[4] = system: African green monkey; assay: Effect on free fatty acid level in African green monkey serum at 0.5 mg/kg, iv; assay type: functional, Chlorocebus sabaeus; summary of the method: as §1
[5] = system: African green monkey; assay: Effect on tachycardia in African green monkey assessed as change in heart rate at 0.5 mg/kg, iv; assay type: functional, Chlorocebus sabaeus; summary of the method: as §1
[6] = system: African green monkey; assay: Effect on African green monkey assessed as change in free fatty acid level at 0.1 mg/kg, iv; assay type: functional, Chlorocebus sabaeus; summary of the method: as §1
[7] = biological target: Beta-1 adrenergic receptor (Homo sapiens, UniProt P08588); assay: Displacement of [125I]iodocyanopindolol from human cloned adrenergic beta-1 receptor expressed in CHO cells; assay type: cell-based
[8] = biological target: Beta-2 adrenergic receptor (Homo sapiens, UniProt P07550); assay: Displacement of [125I]iodocyanopindolol from human cloned adrenergic beta-2 receptor expressed in CHO cells; assay type: cell-based
[9] = system: African green monkey; assay: Effect on tachycardia in African green monkey assessed as change in heart rate at 0.1 mg/kg, iv; assay type: functional, Chlorocebus sabaeus; summary of the method: as §1
[10] = biological target: Beta-1 adrenergic receptor (Cavia porcellus) (UniProt B0FL73); assay: Intrinsic activity at adrenergic beta-1 receptor in spontaneously beating guinea pig atria assessed as acceleration in contraction relative to isoproterenol
[11] = system: African green monkey; assay: Effect on potassium levels in African green monkey serum at 0.1 mg/kg, iv; assay type: functional, Chlorocebus sabaeus; parameters: unit not given beside the values; summary of the method: as §1
[12] = system: African green monkey; assay: Ratio of effect on tachycardia to ED50 for lipolysis in African green monkey; assay type: functional, Chlorocebus sabaeus
Summary of the method: (§2)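 Compounds were given iv to ketamine-sedated African green monkeys across a range of doses. Lipolysis ED50 (mg/kg) came from the rise in serum free fatty acids. Onset doses were the lowest doses giving a statistically significant rise in heart rate (β1) or fall in serum K+ (β2). Each margin is the onset dose divided by the lipolysis ED50.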

[13] = system: African green monkey; assay: Ratio of serum potassium concentration to ED50 for lipolysis in African green monkey; assay type: functional, Chlorocebus sabaeus; summary of the method: as §2
[14] = system: African green monkey; assay: Effect on lipolysis in iv dosed African green monkey; assay type: functional; settings: Chlorocebus sabaeus; summary of the method: as §2

Beta-2 adrenergic receptor, sequence (P07550 whole entry): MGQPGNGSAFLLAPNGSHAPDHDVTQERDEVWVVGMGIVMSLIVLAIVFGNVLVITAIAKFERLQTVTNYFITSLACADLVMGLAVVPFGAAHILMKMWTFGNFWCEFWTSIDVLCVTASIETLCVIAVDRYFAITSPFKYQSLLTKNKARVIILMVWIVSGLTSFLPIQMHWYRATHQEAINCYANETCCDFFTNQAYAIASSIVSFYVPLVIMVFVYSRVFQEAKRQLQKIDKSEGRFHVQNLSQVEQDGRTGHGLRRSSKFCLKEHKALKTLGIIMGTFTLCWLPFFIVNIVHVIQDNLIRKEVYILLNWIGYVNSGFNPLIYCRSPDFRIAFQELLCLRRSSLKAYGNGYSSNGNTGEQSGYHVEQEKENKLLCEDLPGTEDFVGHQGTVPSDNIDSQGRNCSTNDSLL
Beta-1 adrenergic receptor (Cavia porcellus), sequence (B0FL73 1-467): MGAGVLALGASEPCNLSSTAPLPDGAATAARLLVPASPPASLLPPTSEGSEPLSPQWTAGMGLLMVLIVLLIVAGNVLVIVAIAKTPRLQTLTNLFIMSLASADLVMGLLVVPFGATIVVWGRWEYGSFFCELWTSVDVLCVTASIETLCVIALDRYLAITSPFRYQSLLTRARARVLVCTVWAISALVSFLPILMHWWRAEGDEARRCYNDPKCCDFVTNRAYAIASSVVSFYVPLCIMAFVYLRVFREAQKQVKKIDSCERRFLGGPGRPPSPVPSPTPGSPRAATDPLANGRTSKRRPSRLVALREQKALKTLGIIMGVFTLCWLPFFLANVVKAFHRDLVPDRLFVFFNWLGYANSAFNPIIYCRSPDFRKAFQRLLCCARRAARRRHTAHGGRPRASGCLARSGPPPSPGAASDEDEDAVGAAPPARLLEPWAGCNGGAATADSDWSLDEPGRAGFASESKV
Beta-1 adrenergic receptor, sequence (P08588 whole entry): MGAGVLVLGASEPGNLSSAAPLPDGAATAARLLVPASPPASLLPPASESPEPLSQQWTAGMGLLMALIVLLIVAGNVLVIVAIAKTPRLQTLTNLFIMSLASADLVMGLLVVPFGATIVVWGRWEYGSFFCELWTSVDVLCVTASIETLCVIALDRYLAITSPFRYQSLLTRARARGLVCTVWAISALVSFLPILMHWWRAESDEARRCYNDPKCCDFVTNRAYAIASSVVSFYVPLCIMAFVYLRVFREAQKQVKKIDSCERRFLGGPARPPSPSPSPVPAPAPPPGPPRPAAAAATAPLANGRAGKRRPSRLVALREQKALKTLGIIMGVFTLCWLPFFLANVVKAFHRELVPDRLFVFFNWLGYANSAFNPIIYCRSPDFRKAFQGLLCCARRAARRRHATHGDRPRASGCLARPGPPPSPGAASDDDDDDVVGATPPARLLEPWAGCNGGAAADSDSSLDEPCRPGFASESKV

Row | Compound | Ki [1] [nM] | Activity [2] | Intrinsic activity [3] [%] | Activity [4] | Activity [5] | Activity [6] | Ki [7] [nM] | Ki [8] [nM] | Activity [9] | Intrinsic activity [10] [%] | Activity [11] | Ratio [12] | Ratio [13] | ED50 [14] [µg/kg]
1 | COc1ccc(C(NC[C@H](O)c2ccc(O)c(NS(C)(=O)=O)c2F)c2ccc(OC)cc2)cc1 | 1700 | -0.49 | 24 | 0.39 | 4 |  |  |  |  |  |  |  |  | 
2 | COc1ccc([C@@H](Cc2ccccc2)NC[C@@H](O)Cc2ccc(O)c(NS(C)(=O)=O)c2)cc1OC | 6 |  | 86 |  |  | 1.06 | 2600 | 66 | 24 | 60 | -0.08 | 3 | >55 | 9

Source: ChEMBL document CHEMBL1140016, “Arylpropanolamines: selective beta3 agonists arising from strategies to mitigate phase I metabolic transformations” (Bioorg Med Chem Lett, 2007)
